Experimental data published in ChEMBL document CHEMBL1129431, “Derivatives of (R)- and (S)-5-fluoro-8-hydroxy-2-(dipropylamino)tetralin: synthesis and interactions with 5-HT1A receptors” (J Med Chem, 1996).

Columns and labels:
[1] = biological target: T1, 5-hydroxytryptamine receptor 1A (Rattus norvegicus) (UniProt P19327); assay: Effect on 5-hydroxytryptamine 1A receptor mediated inhibition of VIP-stimulated cAMP production at dose of 50 uM+ 50 uM 5-HT.; format: functional; conditions: values are per cent of control
T1 sequence (whole entry): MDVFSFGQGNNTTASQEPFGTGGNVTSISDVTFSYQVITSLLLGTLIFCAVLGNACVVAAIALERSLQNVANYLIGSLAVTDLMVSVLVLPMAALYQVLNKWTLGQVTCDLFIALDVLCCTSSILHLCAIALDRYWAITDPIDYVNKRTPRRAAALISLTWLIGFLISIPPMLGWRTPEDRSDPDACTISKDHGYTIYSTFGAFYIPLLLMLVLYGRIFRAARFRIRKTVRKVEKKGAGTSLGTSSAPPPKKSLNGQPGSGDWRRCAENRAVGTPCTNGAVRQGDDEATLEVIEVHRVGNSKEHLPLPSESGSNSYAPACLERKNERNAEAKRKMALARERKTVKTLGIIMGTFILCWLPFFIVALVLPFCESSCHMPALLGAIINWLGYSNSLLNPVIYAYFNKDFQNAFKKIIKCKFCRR
Summary of the method: (§1)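 GH4ZD10 cells expressing rat 5-HT1A receptors, detached with EDTA-supplemented Ca/Mg-free EBSS and resuspended in Ham's F10 with 0.01% ascorbic acid and 0.1 mM IBMX. Preincubated 1 h at 37 °C, then 0.8-1.5×10^6 cells/mL incubated 20 min at 37 °C with VIP (39 nM final) plus compounds. Duplicate samples stopped by boiling. cAMP measured in triplicate by protein-binding assay. Results are given as % of the VIP-stimulated response.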

[2] = biological target: T1, 5-hydroxytryptamine receptor 1A (Rattus norvegicus); assay: Effect on 5-hydroxytryptamine 1A receptor mediated inhibition of VIP-stimulated cAMP production at dose of 10 uM; format: functional; conditions: values are per cent of control
Summary of the method: (§2)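 GH4ZD10 cells expressing rat 5-HT1A receptors were detached with EBSS plus 1 mM EDTA and resuspended to ~1×10^7 cells/mL in Ham's F10 with 0.01% ascorbic acid and 0.1 mM IBMX. After 1 h preincubation at 37 °C they were diluted to 0.8-1.5×10^6 cells/mL, then incubated 20 min at 37 °C with VIP (39 nM final) plus compound, alone or with 5-HT, in duplicate. The reaction was stopped by boiling. cAMP was measured in triplicate by protein-binding assay and expressed as % of the VIP-stimulated response.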

[3] = biological target: T1, 5-hydroxytryptamine receptor 1A (Rattus norvegicus); assay: Effect on 5-hydroxytryptamine 1A receptor mediated inhibition of VIP-stimulated cAMP production at dose of 1 uM; format: functional; conditions: values are per cent of control; summary of the method: as §2
[4] = biological target: T2, 5-hydroxytryptamine receptor 1A (Rattus norvegicus, UniProt P19327); assay: Binding affinity against rat hippocampal 5-hydroxytryptamine 1A (5-HT1A) receptor determined using [3H]8-OH-DPAT as radioligand; format: tissue-based, Hippocampus
T2 sequence (P19327 whole entry): T1 sequence (whole entry)

[5] = biological target: T1, 5-hydroxytryptamine receptor 1A (Rattus norvegicus); assay: Effect on 5-hydroxytryptamine 1A receptor mediated inhibition of VIP-stimulated cAMP production at dose of 50 uM; format: functional; conditions: values are per cent of control; summary of the method: as §1
[6] = biological target: T1, 5-hydroxytryptamine receptor 1A (Rattus norvegicus); assay: Effect on 5-hydroxytryptamine 1A receptor mediated inhibition of VIP-stimulated cAMP production at dose of 1 uM+ 1 uM 5-HT.; format: functional; conditions: values are per cent of control; summary of the method: as §1
[7] = biological target: T1, 5-hydroxytryptamine receptor 1A (Rattus norvegicus); assay: Effect on 5-hydroxytryptamine 1A receptor mediated inhibition of VIP-stimulated cAMP production at dose of 0.1 uM + 1 uM 5-HT.; format: functional; conditions: values are per cent of control; summary of the method: as §2
[8] = biological target: T1, 5-hydroxytryptamine receptor 1A (Rattus norvegicus); assay: Effect on 5-hydroxytryptamine 1A receptor mediated inhibition of VIP-stimulated cAMP production at dose of 0.05 uM; format: functional; conditions: values are per cent of control; summary of the method: as §1
[9] = biological target: T1, 5-hydroxytryptamine receptor 1A (Rattus norvegicus); assay: Effect on 5-hydroxytryptamine 1A receptor mediated inhibition of VIP-stimulated cAMP production at dose of 10 uM+ 10 uM 5-HT.; format: functional; conditions: values are per cent of control; summary of the method: as §1
[10] = biological target: T1, 5-hydroxytryptamine receptor 1A (Rattus norvegicus); conditions: 0.05 uM
[11] = biological target: T1, 5-hydroxytryptamine receptor 1A (Rattus norvegicus); assay: Effect on 5-hydroxytryptamine 1A receptor mediated inhibition of VIP-stimulated cAMP production at dose of 1 uM+ 50 uM 5-HT.; format: functional; conditions: values are per cent of control; summary of the method: as §1

| response, % of control [1] [%] | response, % of control [2] [%] | response, % of control [3] [%] | Ki [4] [nM] | response, % of control [5] [%] | response, % of control [6] [%] | response, % of control [7] [%] | response, % of control [8] [%] | response, % of control [9] [%] | response, % of control [10] [%] | response, % of control [11] [%] | Structure (SMILES) |
| --- | --- | --- | --- | --- | --- | --- | --- | --- | --- | --- | --- |
| 91 | 109 | 97 | 13.9 | 93 | 91 | 70 | 104 | 102 |  |  | CCCN(CCCCN1C(=O)CC2(CCCC2)CC1=O)[C@H]1CCc2c(F)ccc(C(C)=O)c2C1 |
|  |  | 79 | 4.9 | 39 |  | 50 |  |  | 87 | 41 | CCCN(CCCCN1C(=O)CC2(CCCC2)CC1=O)[C@H]1CCc2c(F)ccc(OC)c2C1 |
